The values that follow come from ChEMBL document CHEMBL3870302, “Computer-aided identification, synthesis and evaluation of substituted thienopyrimidines as novel inhibitors of HCV replication” (Eur J Med Chem, 2016).

A short description of series [1]: Selectivity index, ratio of CC50 for human HuH5.2 cells to EC50 for hepatitis C virus genotype 1b infected in human HuH5.2 cells. Format: toxicity, cell-based. The conditions noted are these: for selectivity ratio: HuH5.2 cells, read-out: Ratio CC50/EC50. The gist of the method:
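Ratio of CC50 (MTS metabolic read-out, 72 h) to EC50 (replicon luciferase read-out, 72 h), both measured in parallel on Huh 5-2 genotype 1b replicon cells.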

The nature of series [2]: Cytotoxicity against human HuH5.2 cells assessed as reduction in metabolic activity after 72 hrs by MTS assay. Format: toxicity, cell-based, Huh-5-2. The conditions noted are these: for CC50 at 72 h: HuH5.2 cells. The gist of the method: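 Run in parallel with the replicon assay: Huh 5-2 replicon cells, 6 500 cells/well, compound series for 72 h at 37 °C, 5% CO2. Medium then replaced with 5% MTS in phenol red-free medium for 1.5 h. Absorbance at 498 nm expressed as % untreated cells; CC50 from dose-response curve as 50% reduction in metabolic activity, mean of ≥2 experiments.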

Series [3] in a line: Inhibition of Hepatitis C virus genotype 1b (con1) full length C-terminal His-tagged NS3 helicase expressed in Escherichia coli Rosette(DE3) assessed as inhibition of 5'-Cy5/3'-IAbRQ-labeled DNA unwinding activity by molecular beacon assay. Details: species or system Hepatitis C virus (isolate Con1). The gist of the method: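 Molecular beacon unwinding assay: 25 mM MOPS pH 6.5, 1.25 mM MgCl2, 5% DMSO, 5 µg/ml BSA, 0.01% Tween20, 0.05 mM DTT, 5 nM fluorescent DNA substrate, 12.5 nM NS3h, 1 mM ATP.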

For the next series, the system named is Hepatitis C virus. The series is described as follows: Antiviral activity against Hepatitis C virus genotype 1b infected in human HuH5.2 cells after 72 hrs by luciferase reporter gene assay. Format: functional, cell-based, Hepacivirus hominis. The method, boiled down: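 Huh 5-2 cells with genotype 1b I389luc-ubi-neo/NS3-3'/5.1 subgenomic replicon, seeded 6 500 cells/well in DMEM/10% FCS without Geneticin, overnight 37 °C. Compound (DMSO stock diluted in medium) in 1:5 four-step or 1:2 eight-step series, 72 h. Cells PBS-washed, lysed 5 min, luciferase luminescence read, converted to % untreated control; EC50 from dose-response curve, mean of ≥2 independent experiments.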
(In a reporter assay the amount or activity of a reporter protein is the signal.)

The nature of series [4]: Inhibition of protease domain lacking Hepatitis C virus genotype 1b (con1) C-terminal His-tagged NS3 helicase ATP hydrolysis activity using ATP as substrate preincubated followed by substrate addition measured after 15 mins in presence of poly U RNA by malachite green-based assay. The arrangement: species or system Hepatitis C virus (isolate Con1).
A short description of series [5]: Inhibition of Cy5-labeled dT15 DNA binding to Hepatitis C virus genotype 1b (con1) NS3 helicase DNA by fluorescence polarization assay. The arrangement: species or system Hepatitis C virus (isolate Con1). The gist of the method:
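Displacement of NS3h from a DNA oligonucleotide, 15 nM NS3h in 25 mM MOPS pH 7.5, 1.25 mM MgCl2, 0.0025 mg/ml BSA, 0.005% Tween20, 0.025 mM DTT.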

Series [6] in a line: Inhibition of protease domain lacking Hepatitis C virus genotype 1b (con1) C-terminal His-tagged NS3 helicase ATP hydrolysis activity using ATP as substrate preincubated followed by substrate addition measured after 15 mins in absence of poly U RNA by malachite green-based assay. The arrangement: species or system Hepatitis C virus (isolate Con1).
Where [7] appears, read: Hepatitis C virus, genotype 1b, Huh-5-2, 72 h.

On to `O=C(NNc1ncnc2sccc12)c1ccccn1`, for which the selectivity ratio in series [1] was determined as 445. The CC50 (usually the concentration at which the toxic effect on the cells reaches its halfway point) at 72 h in series [2] is 138 µM. Moreover, in series [3], the 50% inhibitory concentration (IC50) (in general, the concentration needed to halve the response being measured) is above 1000 µM. For the same compound, in the series on Hepatitis C virus (setting [7]), the EC50 (as a rule, the concentration that produces a half-maximal response) was found to be 0.314 µM and the 90% effect level (EC90) was put at 0.671 µM.
On the same counts, the results for `c1ccc2[nH]c(Nc3ncnc4sc5c(c34)CCCC5)nc2c1` are 4.2, 231 µM, above 1000 µM, 55.4 µM and above 104 µM.
With `O=C(NNc1ncnc2sc3ccccc3c12)c1cnccn1`, the selectivity ratio in series [1] worked out at 18.5. The IC50 in series [4] is above 1000 µM; in series [5], 949 µM; in series [3], above 1000 µM. Besides, in series [2], the CC50 at 72 h worked out at 1.34 µM. The compound further displayed an EC50 in the series with Hepatitis C virus (setting [7]) of 0.0723 µM. In addition, the EC90 (commonly the concentration needed for an effect of 90%) in the series on Hepatitis C virus (setting [7]) worked out at 0.192 µM.
For the compound `C/C(=N\Nc1ncnc2sc3c(c12)CCCC3)c1ccccc1O`, in series [1], the selectivity ratio was 59.2. Also, the 50% inhibitory concentration (IC50) was 760 µM in series [6], 780 µM in series [4], above 1000 µM in series [5] and above 1000 µM in series [3]. The CC50 at 72 h in series [2] worked out at 154 µM. Further, the EC50 in the series with Hepatitis C virus (setting [7]) is 2.6 µM. This compound displayed an EC90 with Hepatitis C virus (setting [7]) of 20.1 µM.
With `Oc1ccc(O)c(/C=N/Nc2ncnc3sc4c(c23)CCCC4)c1`, the selectivity ratio in series [1] was 31.5. In addition, the CC50 at 72 h in series [2] was found to be 36.8 µM. Besides, the concentration for half-maximal inhibition (IC50) in series [3] was above 1000 µM. In the series with Hepatitis C virus (setting [7]), the EC50 came to 1.17 µM and the concentration for an effect of 90% (EC90) was 2.92 µM.
As to `O=S(=O)(NNc1ncnc2sc3c(c12)CCCC3)c1ccccn1`, in series [1], the selectivity ratio came to 3.4. The figures for the IC50 in series [4], in series [5] and in series [3] were above 1000 µM, 675 µM and above 1000 µM, respectively. In series [2], the CC50 at 72 h is 145 µM. The same compound registered an EC50 in the series on Hepatitis C virus (setting [7]) of 42.9 µM. Besides, the EC90 in the series on Hepatitis C virus (setting [7]) was 83.2 µM.
With `C/C(=N\Nc1ncnc2sc3c(c12)CCCC3)c1cnccn1`, in series [1], the selectivity ratio was found to be 160. In series [2], the 50% cytotoxic concentration (CC50) at 72 h amounted to 57.1 µM. The IC50 in series [3] was above 1000 µM. Besides, in the series with Hepatitis C virus (setting [7]), a half-maximal effect (EC50) was put at 0.355 µM and the 90% effect concentration (EC90) was found to be 2.85 µM.
Regarding `O=C(NNc1ncnc2sc3c(c12)CCC3)c1ccccc1O`, the selectivity ratio in series [1] worked out at 538. Further, the IC50 in series [6] was above 1000 µM; in series [4], 333 µM; in series [5], above 1000 µM; in series [3], 250 µM. Besides, the CC50 at 72 h in series [2] was determined as 119 µM. The same compound gave a concentration for a half-maximal effect (EC50) with Hepatitis C virus (setting [7]) of 0.221 µM. Moreover, the EC90 with Hepatitis C virus (setting [7]) came out at 0.352 µM.
Regarding `C/C(=N/Nc1ncnc2sc3c(c12)CCC3)c1nc2ccccc2[nH]1`, the selectivity ratio in series [1] was determined as 8.3. Besides, the CC50 at 72 h in series [2] worked out at 6.83 µM. Further, the 50% inhibitory concentration (IC50) in series [3] is above 1000 µM. In addition, in the series on Hepatitis C virus (setting [7]), a half-maximal response (EC50) required 0.802 µM and the EC90 is below 2.24 µM.
For `C/C(=N\Nc1ncnc2sc3c(c12)CCC3)c1ccccc1O`, in series [1], the selectivity ratio was found to be 82.9. Moreover, the CC50 at 72 h in series [2] is 141 µM. Further, the IC50 in series [3] is above 1000 µM. Further, in the series on Hepatitis C virus (setting [7]), a half-maximal response (EC50) required 1.72 µM and the EC90 was found to be 4.07 µM.
Regarding `C/C(=N\Nc1ncnc2sc3ccccc3c12)c1cc(O)ccc1O`, the selectivity ratio in series [1] is 44.2. For the same compound, the CC50 at 72 h in series [2] was 21 µM. Also, in series [3], the IC50 was above 1000 µM. In the series with Hepatitis C virus (setting [7]), this compound gave an EC50 of 0.475 µM and an EC90 of 0.897 µM.
On to `O=C(NNc1ncnc2sc3c(c12)CCCC3)c1cc2ccccc2[nH]1`, for which, in series [1], the selectivity ratio came to 3.6. For the same compound, the CC50 at 72 h in series [2] is 74.5 µM. Moreover, the concentration for half-maximal inhibition (IC50) in series [3] is 224 µM. For the same compound, the EC50 in the series with Hepatitis C virus (setting [7]) worked out at 20.8 µM.
Take `O=C(NNc1ncnc2sc3c(c12)CCC3)c1cc(O)ccc1O`: in series [1], the selectivity ratio was found to be 84.6. Further, the 50% cytotoxic concentration (CC50) at 72 h in series [2] amounted to 198 µM. Besides, in series [3], the IC50 is above 1000 µM. Moreover, in the series on Hepatitis C virus (setting [7]), the EC50 was found to be 2.34 µM and the EC90 worked out at 3.67 µM.
On to `O=C(NNc1ncnc2sccc12)c1cnccn1`, for which the selectivity ratio in series [1] is 274. For the same compound, the CC50 at 72 h in series [2] came out at 233 µM. In addition, the 50% inhibitory concentration (IC50) in series [3] is above 1000 µM. In the series on Hepatitis C virus (setting [7]), it took 0.851 µM to reach a half-maximal effect (EC50) and it took 2.28 µM to reach the 90% level (EC90).
For the compound `Cc1ccc2nc(-c3ccc4nc(-c5ccc(N)cc5)sc4c3)sc2c1S(=O)(=O)O`, the IC50 is above 200 µM in series [6], 40 µM in series [4], 46 µM in series [5] and 10 µM in series [3].
With `O=C(NNc1ncnc2sc3c(c12)CCCC3)c1ccccc1O`, the selectivity ratio in series [1] was found to be 233. In series [2], the CC50 at 72 h is 63.6 µM. Further, in series [3], the IC50 was above 1000 µM. Further, in the series on Hepatitis C virus (setting [7]), the EC50 came to 0.273 µM and the EC90 was found to be 0.567 µM.
As for `C/C(=N/Nc1ncnc2sc3c(c12)CCC3)c1ccccn1`, the selectivity ratio in series [1] was 11.9. Further, the CC50 at 72 h in series [2] was found to be 14 µM. Also, the IC50 in series [3] was above 1000 µM. In the series on Hepatitis C virus (setting [7]), the EC50 stood at 1.18 µM and the EC90 was 1.44 µM.
Regarding `C/C(=N\Nc1ncnc2sc3c(c12)CCCC3)c1cc2ccccc2[nH]1`, the selectivity ratio in series [1] is 0.42. Also, the CC50 at 72 h in series [2] worked out at 26 µM. Also, the IC50 in series [3] was above 1000 µM. In the series on Hepatitis C virus (setting [7]), this compound came in with an EC50 of 61.2 µM and an EC90 above 277 µM.
For `C/C(=N\Nc1ncnc2sc3ccccc3c12)c1ccccc1O`, the selectivity ratio in series [1] came out at 134. Moreover, the IC50 is above 1000 µM in series [4], 827 µM in series [5] and above 1000 µM in series [3]. Moreover, the CC50 at 72 h in series [2] was 11.5 µM. This compound also yielded an EC50 in the series on Hepatitis C virus (setting [7]) of 0.0861 µM. The compound also displayed an EC90 with Hepatitis C virus (setting [7]) of 0.421 µM.
As to `C/C(=N\Nc1ncnc2sc3c(c12)CCCC3)c1cc(O)ccc1O` (stereo in doubt; form 1), the “Ratio CC50/EC50” value in series [1] is listed as above 141. Also, in series [2] (huh-5-2, 72 h, 72 h), the CC50 is above 141 µM. Also, the IC50 in series [3] was above 1000 µM. The EC50 with Hepatitis C virus was below 1 µM.
Take `O=C(O)C1=CC(=C(c2ccc(O)c(C(=O)O)c2)c2ccc(O)c(C(=O)O)c2)C=CC1=O` [AURINTRICARBOXYLIC ACID]: the IC50 in series [6] was determined as 3.3 µM; in series [4], 5.1 µM; in series [5], 2 µM; in series [3] it was 0.3 µM.
